For 22 compounds, IC50 results are on record in ChEMBL document CHEMBL1147812 (J Med Chem, 2006).

The experiment has as its target Neuronal acetylcholine receptor; alpha4/beta2 (Rattus norvegicus, UniProt P09483+P12390). As to the kind of experiment: Inhibition of [3H]cytisine binding to alpha4beta2 nACHR in Wistar rat cerebral cortical membrane. A digest of the protocol:
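Male Wistar rat (150-250 g) cerebral cortex homogenized at 0-4 °C in 50 mM Tris HCl pH 7.4 with 120 mM NaCl, 5 mM KCl, 1 mM MgCl₂, 2.5 mM CaCl₂, then washed twice by centrifugation at 27 000g. Membranes incubated with test drug and 1 nM ³H-cytisine (final) for 90 min at 2 °C. Nonspecific binding defined with 100 µM (-)-nicotine. Bound label collected on GF/C filters and counted by liquid scintillation.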

Chain of Neuronal acetylcholine receptor; alpha4/beta2 (P09483 whole entry): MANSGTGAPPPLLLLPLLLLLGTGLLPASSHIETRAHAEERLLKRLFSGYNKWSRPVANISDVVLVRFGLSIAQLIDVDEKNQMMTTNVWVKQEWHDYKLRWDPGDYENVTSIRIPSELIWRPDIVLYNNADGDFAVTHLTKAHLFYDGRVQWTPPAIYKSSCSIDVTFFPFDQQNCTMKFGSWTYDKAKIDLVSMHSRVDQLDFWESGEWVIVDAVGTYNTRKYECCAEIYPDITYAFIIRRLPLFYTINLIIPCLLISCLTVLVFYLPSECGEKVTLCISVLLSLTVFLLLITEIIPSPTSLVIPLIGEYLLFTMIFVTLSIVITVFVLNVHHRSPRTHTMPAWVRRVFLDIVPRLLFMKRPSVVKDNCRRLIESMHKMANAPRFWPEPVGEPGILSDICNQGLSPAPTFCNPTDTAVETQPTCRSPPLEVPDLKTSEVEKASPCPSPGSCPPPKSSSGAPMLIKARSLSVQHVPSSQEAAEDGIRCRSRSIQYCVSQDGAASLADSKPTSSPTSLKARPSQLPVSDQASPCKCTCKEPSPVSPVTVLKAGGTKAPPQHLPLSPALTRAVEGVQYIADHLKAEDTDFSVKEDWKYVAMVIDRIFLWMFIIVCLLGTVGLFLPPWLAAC
Chain of Neuronal acetylcholine receptor; alpha4/beta2 (P12390 whole entry): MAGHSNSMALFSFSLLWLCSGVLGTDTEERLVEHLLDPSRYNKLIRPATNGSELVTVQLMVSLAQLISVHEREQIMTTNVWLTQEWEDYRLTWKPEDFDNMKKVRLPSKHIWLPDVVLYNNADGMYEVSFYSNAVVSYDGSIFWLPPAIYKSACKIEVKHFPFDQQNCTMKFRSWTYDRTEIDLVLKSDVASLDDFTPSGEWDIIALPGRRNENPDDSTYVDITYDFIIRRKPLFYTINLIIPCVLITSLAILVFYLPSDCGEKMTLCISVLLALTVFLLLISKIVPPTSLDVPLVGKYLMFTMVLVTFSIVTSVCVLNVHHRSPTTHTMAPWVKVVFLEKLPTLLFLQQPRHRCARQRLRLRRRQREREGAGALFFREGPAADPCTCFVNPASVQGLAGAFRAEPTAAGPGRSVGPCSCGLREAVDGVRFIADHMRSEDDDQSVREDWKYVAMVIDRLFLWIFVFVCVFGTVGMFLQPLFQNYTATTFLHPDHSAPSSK

The compound `c1ncc(N2CCCNCC2)cc1C1CC1` registered an IC50 of 5.8 nM.
`C=COc1cncc(N2CCNCC2)c1` yielded an IC50 of 190 nM.
With `Oc1cc(N2CCCNCC2)cnc1I` the figure was 22 nM.
For `C/C=C\Oc1cncc(N2CCCNCC2)c1` the value was 1.3 nM; for `C=COc1cc(N2CCCNCCC2)cnc1Br`, 0.38 nM; for `Brc1ccc(N2CCNCC2)cn1`, 180 nM.
With `Clc1cncc(N2CCCNCCC2)c1` the figure was 2 nM.
On to `Cc1ncc(N2CCNCC2)cc1Cl`, for which the 50% inhibitory concentration (IC50) was 520 nM.
Consider `Clc1ncc(N2CCCNCC2)cc1Br`, for which the IC50 was 1.4 nM.
In the case of `c1cncc(N2CCCNCCC2)c1`, the IC50 was determined as 0.9 nM.
With `Brc1ccc(N2CCCNCCC2)cn1` the figure was 0.45 nM; with `Clc1ncc(N2CCNCC2)cc1Br`, 230 nM.
In turn, `Clc1cc(N2CCCNCC2)cnc1Br` displayed an IC50 of 1.4 nM.
With `C#Cc1cncc(N2CCNCC2)c1` the figure was 110 nM; with `C=COc1cc(N2CCCNCC2)cnc1Br`, 0.64 nM.
For `COc1cncc(N2CCNCC2)c1` the value was 500 nM; for `Brc1cncc(N2CCCNCCC2)c1`, 2.8 nM.
With `C/C=C\Oc1cncc(N2CCC3CCC(C2)N3)c1` (racemic) the figure was 1.9 nM.
Consider `CCOc1cncc(N2CCC3CCC(C2)N3)c1` (racemic), for which the IC50 is 6.5 nM.
With `Clc1cncc(OC2CCCNC2)c1` (racemic), the IC50 amounted to 240 nM.
Take `COc1cncc(N2C3CCNCC2CC3)c1` (racemic): the IC50 turned out to be 10 nM.
With `C/C=C\Oc1cncc(N2C3CCNCC2CC3)c1` (racemic) the figure was 3.1 nM.

As a reminder, the IC50 is the concentration that inhibits the measured activity by half. Read a low IC50 as greater potency.
